# Assay results: PubChem BioAssay
# Active and inactive are the calls of the source.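 Rule for the calls, unless noted: active = NADPH fluorescence slope more negative than the mean of all samples by about 3 SD, 99.7% confidence; inactive = the rest.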
# Legend:
# [1] = inhibitors of TNFa-induced NFkB p65 translocation, primary screen, imaging, HUVEC, MLSMR starter and 10KST1 sets (AID 438;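 active = inhibition above 20% together with a positive visual image hit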;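 note: compound added about 3h40 before a 20 min TNFalpha stimulation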;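 for inhibition: signal is the nuclear over cytoplasmic p65 intensity ratio per well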); conditions: HUVEC TNFa-induced p65 nuclear translocation; cell count: measured here: nuclei count (cytotoxicity indicator), at 2.08 µM; inhibition: at 2 µM, stronger effect = higher value, 0% TNFa-plus-vehicle, 100% no-TNFa wells
# [2] = inhibitors of mutant huntingtin aggregation, primary screen, imaging, exon1htt(103Q)mCFP cells, high-content imaging (AID 483;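 active = visual image review flags a hit and inhibition of aggregation exceeds 20%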;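 note: compound exposure lasted 3 days before fixation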;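 for nuclei count: percent of the per-plate median nuclei count of sample wells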); conditions: exon1htt(103Q)mCFP cell line, aggregate imaging, at 2 µM; inhibition of aggregation: stronger effect = higher value; nuclei count: measured here: cell count, toxicity
# [3] = inhibitors of E-selectin induction by TNFa, primary screen, imaging, HUVEC, immunofluorescence, MLSMR starter and 10KST1 sets (AID 487;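 active = visually confirmed hit in the image check and inhibition above 20%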;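 for inhibition: signal is fraction of cell area covered by stained E-selectin grains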;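 for nuclei count: 100% = median nuclei count of all wells on the same plate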); conditions: HUVEC TNFalpha-induced E-selectin immunofluorescence imaging, at 2 µM; inhibition: stronger effect = higher value; nuclei count: measured here: cell number, toxicity
# [4] = biological target: Voltage-gated potassium channel subunit beta-2 (Rattus norvegicus) (UniProt P62483); experiment: KvBeta enzyme negative modulators, primary screen, biochemical, NADPH fluorescence (AID 622;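 active = fluorescence slope higher than the sample average by over 3 SD, cut at about -0.22 in these data, passing the limit was not always enough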;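 note: slope of raw intensity against log time taken from 70 to 1610 s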); conditions: recombinant KvBeta, 4-cyanobenzaldehyde reduction, at 10 µM, stronger effect = higher value
# Sequence of Voltage-gated potassium channel subunit beta-2 (Rattus norvegicus) (P62483 whole entry, looked up): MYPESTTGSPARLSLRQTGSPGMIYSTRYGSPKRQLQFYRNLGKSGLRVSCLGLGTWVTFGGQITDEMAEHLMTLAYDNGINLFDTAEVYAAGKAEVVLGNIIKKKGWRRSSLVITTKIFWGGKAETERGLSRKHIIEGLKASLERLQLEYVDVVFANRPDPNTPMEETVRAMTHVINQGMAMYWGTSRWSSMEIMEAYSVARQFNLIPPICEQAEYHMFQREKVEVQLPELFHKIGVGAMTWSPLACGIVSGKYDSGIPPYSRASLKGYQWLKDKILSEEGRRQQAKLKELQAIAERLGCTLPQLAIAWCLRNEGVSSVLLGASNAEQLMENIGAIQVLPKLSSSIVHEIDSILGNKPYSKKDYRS
# [5] = biological target: Voltage-gated potassium channel subunit beta-2 (Rattus norvegicus) (UniProt P62483); experiment: KvBeta positive modulators, primary screen, biochemical, NADPH fluorescence (AID 623); conditions: Recombinant KvBeta, NADPH fluorescence decrease slope, 10 min; at 10 µM; stronger effect = lower value;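 note: fluorescence intensity change per second fitted from 20 to 320 s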
# [6] = biological target: Muscarinic acetylcholine receptor M4 (Homo sapiens) (UniProt P08173); experiment: compounds altering M4/GIRK thallium flux, either direction, primary screen, M4 allosteric agonist project, cell-based, HEK293 M4/GIRK, BTC-AM (AID 625;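 active = fluorescence slope after compound addition differing from the mean of all tested samples at 99.7% confidence, mostly higher but some lower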;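 note: thallium influx through GIRK channels coupled to M4 in HEK293 cells with BTC-AM dye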); conditions: at 10 µM, actives lie on both sides
# Sequence of Muscarinic acetylcholine receptor M4 (Homo sapiens) (P08173 whole entry, looked up): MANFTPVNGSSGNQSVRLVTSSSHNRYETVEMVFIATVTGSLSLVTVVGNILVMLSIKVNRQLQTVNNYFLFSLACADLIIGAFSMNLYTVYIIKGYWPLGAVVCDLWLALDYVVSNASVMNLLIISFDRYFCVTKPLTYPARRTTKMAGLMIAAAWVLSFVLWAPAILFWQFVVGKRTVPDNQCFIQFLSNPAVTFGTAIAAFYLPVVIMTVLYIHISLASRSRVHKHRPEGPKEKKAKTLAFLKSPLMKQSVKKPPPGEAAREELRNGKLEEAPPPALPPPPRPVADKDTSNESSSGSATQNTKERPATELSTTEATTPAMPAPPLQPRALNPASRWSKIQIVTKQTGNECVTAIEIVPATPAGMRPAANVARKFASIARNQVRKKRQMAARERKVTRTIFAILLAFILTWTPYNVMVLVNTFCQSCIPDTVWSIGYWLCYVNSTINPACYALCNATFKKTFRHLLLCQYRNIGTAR
# Procedure, shortened: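 System: HEK293 cells with M4 receptor and GIRK channels | Incubation: Cells overnight at 37 °C, BTC-AM loading 1 h, reads 2 min total | Technique: Kinetic BTC-AM fluorescence sampled at 1 Hz, 10 s pre-addition baseline | Measure: Post-addition slope, 15–24 s, of baseline-normalized fluorescence | Control set: Carbachol positive, DMSO negative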
# [7] = inhibitors of Sendai virus-induced IRF3 signaling, primary screen, TLR/RLR signaling modifier project, cell-based, Sendai virus stimulus, luciferase, 10K MLSCN set (AID 602276;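 active = inhibition at or above 50% at 10 µM; inactive = inhibition below 50%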;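 note: firefly luciferase from ISG56 promoter only with Renilla not read in this screen; 0% = Sendai virus plus DMSO and 100% = medium plus DMSO without virus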); conditions: HEK293 RL24 IRF3 luciferase reporter, at 10 µM, stronger effect = higher value
# [8] = inhibitors of poly I:C-induced TLR3 signaling, primary screen, cell-based, poly I:C stimulus, luciferase, 10K MLSCN set (AID 602277;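 active = inhibition of the reporter signal at or above 50%; inactive = inhibition below 50%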); conditions: HEK293-TLR3 RL24 IRF3 luciferase reporter, at 10 µM, stronger effect = higher value
Structure (SMILES),cell count [1],inhibition [1],inhibition of aggregation [2],nuclei count [2] [%],inhibition [3],nuclei count [3] [%],fluorescence slope [4],NADPH fluorescence slope [5],fluorescence slope [6],inhibition [7],inhibition [8]
Cc1ccc2nc(SC(C)C(=O)N3CCCC3)[nH]c2c1 (stereo not drawn),467,0% (inactive),9.4% (inactive),75.7,-59.3% (inactive),112,-0.478 (inactive),6e-05 (inactive),0.00661 (inactive),-21.2% (inactive),-39.7% (inactive)
NC(=O)SCC(=O)Nc1cccc(Cl)c1,449,-0.5% (inactive),-7.6% (inactive),119,-267% (inactive),132,-0.576 (inactive),-1.5e-06 (inactive),0.00648 (inactive),18.6% (inactive),15.3% (inactive)
COCCN1C(=O)C(=O)/C(=C(/O)c2cccc(S(=O)(=O)N(C)C)c2)C12C(=O)N(C)c1ccccc12 (stereo not drawn),584,-22.3% (inactive),5.4% (inactive),115,-76.4% (inactive),107,-0.483 (inactive),-5e-05 (inactive),0.00617 (inactive),8.34% (inactive),33.7% (inactive)
CN1CCN(C(=O)c2cnn3c(C(F)F)cc(C4CC4)nc23)CC1,277,-6.3% (inactive),-15.2% (inactive),63.5,-8.6% (inactive),100,-0.513 (inactive),-0.000106 (inactive),0.00468 (inactive),21% (inactive),30% (inactive)
Cc1ccc2nc(SCC(=O)NCc3ccco3)c(C#N)cc2c1,388,-4.7% (inactive),17.5% (inactive),100,1.8% (inactive),99.6,-0.592 (inactive),1.6e-05 (inactive),0.00711 (inactive),-4.71% (inactive),-2.98% (inactive)
O=C(NC1CCCCC1)C(c1ccco1)N(Cc1cccnc1)C(=O)C1COc2ccccc2O1 (stereo not drawn),509,-13.1% (inactive),-14.5% (inactive),111,-4.6% (inactive),198,-0.607 (inactive),-1e-05 (inactive),0.00322 (inactive),22.1% (inactive),35.6% (inactive)
CCN(CC)C(=O)C1=C(C)NC(=O)NC1c1c(F)cccc1Cl (stereo not drawn),410,-7.5% (inactive),-3.7% (inactive),116,-73.9% (inactive),122,-0.521 (inactive),-0.000194 (inactive),0.00392 (inactive),7.67% (inactive),10.6% (inactive)
O=C(COc1ncnc2ccccc12)NCc1ccc2c(c1)OCO2,345,-1.6% (inactive),-8.2% (inactive),101,-38.6% (inactive),105,-0.584 (inactive),-5e-06 (inactive),0.00352 (inactive),15.1% (inactive),16.2% (inactive)
CC(Oc1ccccc1)C(=O)N1CCCc2ccccc21 (stereo not drawn),474,9.1% (inactive),-2.8% (inactive),118,-43.6% (inactive),112,-0.239 (inactive),1.4e-05 (inactive),0.00527 (inactive),2.1% (inactive),29.5% (inactive)
CCS(=O)(=O)c1nc2ccccc2n1CC(=O)N1CCOCC1,581,-4.1% (inactive),-22.2% (inactive),95.9,-85.4% (inactive),98.1,-0.589 (inactive),-3e-05 (inactive),0.00736 (inactive),16.1% (inactive),10.7% (inactive)
O=C(Nc1ccncc1)c1cncc(Br)c1,718,-3% (inactive),-6.3% (inactive),98,-153% (inactive),114,-0.243 (inactive),-9.4e-06 (inactive),0.00626 (inactive),1.8% (inactive),0.632% (inactive)
CCN(CC)CCNC(=O)C1CCN(S(=O)(=O)N2CCCCC2)CC1,634,2.6% (inactive),-30.2% (inactive),48.9,-41.5% (inactive),109,-0.412 (inactive),2.2e-05 (inactive),0.00434 (inactive),11.3% (inactive),15.8% (inactive)
CCN1CCN(CCCNC(=O)c2cn(CCOC)c(=O)c3c2c2ccccc2n3C)CC1,451,-6.3% (inactive),5.8% (inactive),103,-2.9% (inactive),106,-0.569 (inactive),-1.9e-06 (inactive),0.00513 (inactive),-6.82% (inactive),0.455% (inactive)
O=C(CN1CCN(c2ncc(C(F)(F)F)cc2Cl)CC1)Nc1ccc2c(c1)OCO2,407,-5.7% (inactive),4.8% (inactive),106,-11.6% (inactive),104,-0.559 (inactive),-4.3e-05 (inactive),0.00584 (inactive),7.72% (inactive),11.6% (inactive)
CCCCc1c(O)nc(SCC(=O)c2ccccc2)[nH]c1=O,375,1.7% (inactive),10.7% (inactive),90.4,21.3% (inactive),95.1,-0.561 (inactive),-8.5e-05 (inactive),0.00359 (inactive),14.2% (inactive),11.2% (inactive)
CCC(=O)c1ccc(OCC(=O)N2CCc3cc(OC)c(OC)cc3C2)cc1,369,10.8% (inactive),17.3% (inactive),91.3,25.9% (inactive),99.5,-0.577 (inactive),-4.3e-05 (inactive),0.00901 (inactive),3.27% (inactive),12.3% (inactive)
Cc1ccc(-c2cc(C(F)(F)F)n3ncc(C(=O)O)c3n2)cc1,412,3.1% (inactive),-8.3% (inactive),109,-26.7% (inactive),110,-0.524 (inactive),-3.4e-05 (inactive),0.00395 (inactive),19.6% (inactive),21.8% (inactive)
COc1cc2nc(C3CCC3)n(NC(=O)C3CCCC(OC)C3)c(=O)c2cc1OC (stereo not drawn),609,-8.8% (inactive),-18% (inactive),106,-30.3% (inactive),107,-0.266 (inactive),-1.2e-05 (inactive),0.00583 (inactive),15.8% (inactive),9.02% (inactive)
COc1cccc2c(=O)c3c(cnn3C)n(C)c12,279,16.3% (inactive),-31.5% (inactive),52.8,-37.2% (inactive),111,-0.412 (inactive),3.1e-05 (inactive),0.00385 (inactive),-10.8% (inactive),-29.4% (inactive)
NC(=O)c1c(NC(=O)CSc2nnc(-c3ccco3)n2-c2ccccc2)sc2c1CCC2,577,-15.4% (inactive),-3.6% (inactive),115,50.4% (inactive),132,-0.525 (inactive),0.00013 (inactive),0.00489 (inactive),30.1% (inactive),32.9% (inactive)
CN(C)c1ccc(NC(=O)CSCc2nc3c(nnn3Cc3ccc(F)cc3)c(=O)[nH]2)cc1,579,7.1% (inactive),-8.4% (inactive),105,-72.4% (inactive),114,-0.204 (inactive),-6.4e-06 (inactive),0.00529 (inactive),10.7% (inactive),15.6% (inactive)
COc1ccc(CNC(=O)Cn2nc(C(F)(F)F)c3c2CCC3)cc1,620,-13.3% (inactive),-8% (inactive),103,-56.6% (inactive),116,-0.396 (inactive),-9.3e-05 (inactive),0.00662 (inactive),6.68% (inactive),19.7% (inactive)
COc1ccccc1Nc1nc(N)nc(CN2CCN(c3ccccc3F)CC2)n1,561,-12.1% (inactive),-5.7% (inactive),97.3,25.3% (inactive),97.6,-0.571 (inactive),-2.2e-05 (inactive),0.00301 (inactive),-5.08% (inactive),-10.4% (inactive)
Cn1cnnc1SCC(=O)NCc1cccc(C(F)(F)F)c1,352,1.1% (inactive),0.1% (inactive),116,-95.6% (inactive),118,-0.532 (inactive),3.5e-05 (inactive),0.00701 (inactive),4.51% (inactive),3.97% (inactive)
O=C(CCN1CCOCC1)Nc1ccc2c(c1)CCC2,228,5.7% (inactive),17.3% (inactive),74.9,-83.8% (inactive),140,-0.442 (inactive),-5.3e-05 (inactive),0.00437 (inactive),4.13% (inactive),-9.22% (inactive)
N#C[C@@H]1[C@@H]2C(=O)N(c3ccc4c(c3)OCCO4)C(=O)[C@@H]2C2c3ccccc3C=CN21 (stereo partly drawn),351,0.5% (inactive),6.7% (inactive),107,-62.1% (inactive),106,-0.6 (inactive),-2.2e-05 (inactive),0.00563 (inactive),-1.7% (inactive),-13.1% (inactive)
CCOC(=O)CSc1nc2ccccc2n2cnnc12,315,-1.4% (inactive),13.5% (inactive),103,-4% (inactive),113,-0.327 (inactive),-5.9e-05 (inactive),0.00582 (inactive),2.3% (inactive),8.27% (inactive)
CN(CC(=O)N1CCN(C2CCCCC2)CC1)S(=O)(=O)c1cccc2nsnc12,367,0.8% (inactive),-4.6% (inactive),102,36% (inactive),94.6,-0.379 (inactive),8e-05 (inactive),0.00544 (inactive),13% (inactive),28.3% (inactive)
